The source made the active and inactive calls. No cut-off for these calls is given here.

The record followed here is ChEMBL document CHEMBL4602720, “Degradation versus Inhibition: Development of Proteolysis-Targeting Chimeras for Overcoming Statin-Induced Compensatory Upregulation of 3-Hydroxy-3-methylglutaryl Coenzyme A Reductase” (J Med Chem, 2020).

The target of test [1] is T1, Protein cereblon/3-hydroxy-3-methylglutaryl-coenzyme A reductase (Cricetulus griseus) (UniProt P00347+G3H338). The test is described as follows: Protac activity at CRBN/HMGCR in Insig-1/Insig-2 deficient Chinese hamster SRD15 cells assessed as HMGCR level at 1 uM after 16 hrs in presence of 0.1 uM atorvastatin by immunoblotting analysis (reference value: 1). On the technique in general: Immunoblotting shows a protein as a band on a membrane.
Target sequence in this assay (G3H338 1-445 partner): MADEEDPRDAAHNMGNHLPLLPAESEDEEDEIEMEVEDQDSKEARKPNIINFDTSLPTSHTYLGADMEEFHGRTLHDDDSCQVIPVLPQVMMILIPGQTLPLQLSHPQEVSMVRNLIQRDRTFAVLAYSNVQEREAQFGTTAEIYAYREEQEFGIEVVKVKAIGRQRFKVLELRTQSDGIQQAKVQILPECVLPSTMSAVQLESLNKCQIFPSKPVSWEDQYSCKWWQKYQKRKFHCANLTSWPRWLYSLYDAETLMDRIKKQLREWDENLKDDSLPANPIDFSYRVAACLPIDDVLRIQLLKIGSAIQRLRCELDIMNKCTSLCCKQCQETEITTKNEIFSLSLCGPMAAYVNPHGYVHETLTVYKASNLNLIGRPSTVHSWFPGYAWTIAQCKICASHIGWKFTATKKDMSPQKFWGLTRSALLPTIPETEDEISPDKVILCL
Target sequence in this assay (P00347 whole entry): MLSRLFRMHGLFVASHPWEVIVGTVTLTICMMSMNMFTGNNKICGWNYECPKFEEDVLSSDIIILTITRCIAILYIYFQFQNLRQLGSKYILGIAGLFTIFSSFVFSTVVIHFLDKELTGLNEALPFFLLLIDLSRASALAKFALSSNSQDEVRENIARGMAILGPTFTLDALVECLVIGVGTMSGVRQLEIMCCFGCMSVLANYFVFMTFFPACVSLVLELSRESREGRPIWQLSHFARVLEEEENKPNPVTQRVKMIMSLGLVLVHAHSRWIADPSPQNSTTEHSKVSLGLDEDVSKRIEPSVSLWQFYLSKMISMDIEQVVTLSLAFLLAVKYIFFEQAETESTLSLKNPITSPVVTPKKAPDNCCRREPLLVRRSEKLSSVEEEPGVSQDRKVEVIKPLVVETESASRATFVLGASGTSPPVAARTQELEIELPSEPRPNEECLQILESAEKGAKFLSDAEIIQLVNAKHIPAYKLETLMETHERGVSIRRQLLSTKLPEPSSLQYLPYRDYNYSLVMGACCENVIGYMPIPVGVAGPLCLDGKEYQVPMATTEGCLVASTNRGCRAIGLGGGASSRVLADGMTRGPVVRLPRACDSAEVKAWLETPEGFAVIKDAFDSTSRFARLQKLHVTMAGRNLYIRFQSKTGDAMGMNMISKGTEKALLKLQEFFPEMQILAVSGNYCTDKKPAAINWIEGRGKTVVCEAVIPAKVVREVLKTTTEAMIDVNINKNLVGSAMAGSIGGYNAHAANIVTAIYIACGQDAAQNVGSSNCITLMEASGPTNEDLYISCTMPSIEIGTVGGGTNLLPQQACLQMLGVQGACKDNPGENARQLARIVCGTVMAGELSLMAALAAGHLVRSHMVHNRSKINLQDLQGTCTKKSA

In test [2] the target is T2, 3-hydroxy-3-methylglutaryl-coenzyme A reductase (Homo sapiens) (UniProt P04035).
T2 sequence (whole entry): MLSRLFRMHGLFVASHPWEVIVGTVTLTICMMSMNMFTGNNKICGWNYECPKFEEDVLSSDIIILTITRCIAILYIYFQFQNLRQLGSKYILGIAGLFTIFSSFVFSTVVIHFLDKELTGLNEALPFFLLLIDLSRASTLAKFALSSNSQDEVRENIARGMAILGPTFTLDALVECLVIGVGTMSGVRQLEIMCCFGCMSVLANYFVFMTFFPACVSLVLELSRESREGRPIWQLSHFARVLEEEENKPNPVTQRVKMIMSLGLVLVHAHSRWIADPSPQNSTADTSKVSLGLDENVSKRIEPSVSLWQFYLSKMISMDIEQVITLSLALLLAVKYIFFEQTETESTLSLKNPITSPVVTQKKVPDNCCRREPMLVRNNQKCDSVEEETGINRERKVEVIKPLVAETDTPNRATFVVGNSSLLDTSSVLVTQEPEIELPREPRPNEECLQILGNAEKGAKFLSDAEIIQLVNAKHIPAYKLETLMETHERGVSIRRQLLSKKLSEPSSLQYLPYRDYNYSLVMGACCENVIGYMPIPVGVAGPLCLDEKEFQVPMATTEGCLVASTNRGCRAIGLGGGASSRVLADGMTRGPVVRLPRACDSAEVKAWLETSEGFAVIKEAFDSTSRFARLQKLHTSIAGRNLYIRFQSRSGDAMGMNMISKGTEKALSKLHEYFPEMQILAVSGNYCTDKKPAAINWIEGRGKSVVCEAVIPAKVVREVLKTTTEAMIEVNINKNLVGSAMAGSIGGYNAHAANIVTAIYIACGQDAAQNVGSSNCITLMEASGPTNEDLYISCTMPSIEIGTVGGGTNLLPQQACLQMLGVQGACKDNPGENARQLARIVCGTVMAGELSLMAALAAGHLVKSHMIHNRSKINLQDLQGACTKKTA
Nature of the test: Inhibition of GFP-labelled HMGCR (unknown origin) expressed in lentivirus Chinese hamster SRD15 cells assessed as reduction in cholesterol biosynthesis at 1 uM after 16 hrs by Hoechst staining based laser-scanning microscopic method. Type of test: cell-based.

In test [3] the target is T1, Protein cereblon/3-hydroxy-3-methylglutaryl-coenzyme A reductase (Cricetulus griseus). Nature of the test: Protac activity at CRBN/HMGCR in 5'-GGAAGUCGAAGACCAAGAU-3' siRNA transfected in Insig-1/Insig-2 deficient Chinese hamster SRD15 cells assessed as induction of HMGCR degradation at after 16 hrs by immunoblotting analysis. Summed up: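 SRD15 cells (Insig-1/Insig-2-deficient CHO-7) in Medium A with 5% FBS at 37 °C, 5% CO2; transfected with negative-control or Crbn-targeting siRNA duplexes for 48 h, then given 1 μM degrader for 16 h. HMGCR by SDS-PAGE immunoblot of RIPA lysates. Knockdown efficiency checked by qRT-PCR against hamster GAPDH, comparative CT method. n = 3 independent experiments.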
Target sequence in this assay (G3H338 1-445 partner): as the sequence (G3H338 1-445 partner) above
Target sequence in this assay (P00347 whole entry): as the sequence (P00347 whole entry) above

The target is the same in test [4]. The test is described as follows: Protac activity at human Flag-tagged CRBN YW/AA mutant /T7-tagged HMGCR transfected in Insig-1/Insig-2 deficient Chinese hamster SRD15 cells assessed as induction of HMGCR degradation at 0.01 to 1 uM after 16 hrs by immunoblotting analysis.
Test [5] has as its target T3, Thioredoxin domain-containing protein 11 (Homo sapiens) (UniProt Q6PKC3).
T3 sequence (whole entry): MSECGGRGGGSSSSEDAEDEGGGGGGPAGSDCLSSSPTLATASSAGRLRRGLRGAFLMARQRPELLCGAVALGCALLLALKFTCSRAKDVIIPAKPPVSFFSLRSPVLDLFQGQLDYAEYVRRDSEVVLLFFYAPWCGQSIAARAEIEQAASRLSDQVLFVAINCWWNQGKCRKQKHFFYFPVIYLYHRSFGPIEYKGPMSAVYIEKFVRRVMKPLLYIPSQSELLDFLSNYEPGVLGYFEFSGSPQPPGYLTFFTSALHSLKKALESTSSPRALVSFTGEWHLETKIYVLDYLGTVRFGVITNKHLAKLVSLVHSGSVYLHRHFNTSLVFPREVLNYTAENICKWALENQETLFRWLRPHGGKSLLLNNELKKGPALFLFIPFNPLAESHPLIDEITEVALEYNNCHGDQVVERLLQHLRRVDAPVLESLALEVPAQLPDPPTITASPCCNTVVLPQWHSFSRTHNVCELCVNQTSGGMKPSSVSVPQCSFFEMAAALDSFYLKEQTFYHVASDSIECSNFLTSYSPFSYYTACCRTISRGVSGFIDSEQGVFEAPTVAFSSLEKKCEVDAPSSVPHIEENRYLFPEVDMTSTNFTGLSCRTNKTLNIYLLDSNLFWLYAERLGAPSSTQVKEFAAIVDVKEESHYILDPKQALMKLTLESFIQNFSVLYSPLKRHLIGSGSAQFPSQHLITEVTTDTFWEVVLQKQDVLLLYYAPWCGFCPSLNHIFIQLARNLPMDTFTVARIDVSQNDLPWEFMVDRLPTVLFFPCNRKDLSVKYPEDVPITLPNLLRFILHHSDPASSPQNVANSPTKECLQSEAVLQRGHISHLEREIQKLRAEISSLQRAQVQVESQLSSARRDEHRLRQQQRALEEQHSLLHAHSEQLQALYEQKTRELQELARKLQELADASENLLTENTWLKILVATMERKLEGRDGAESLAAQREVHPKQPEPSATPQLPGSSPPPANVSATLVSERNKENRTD
Nature of the test: Activation of TXNDC11 (unknown origin).

In test [6] the target is T1, Protein cereblon/3-hydroxy-3-methylglutaryl-coenzyme A reductase (Cricetulus griseus). The test is described as follows: Protac activity at CRBN/HMGCR in Insig-1/Insig-2 deficient Chinese hamster SRD15 cells assessed as induction of HMGCR degradation at 1 uM preincubated for 16 hrs followed by addition of neddylation inhibitor MLN4924 and further incubated for 3 hrs by Western blot analysis. An outline of the steps:
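SRD15 cells treated with 1 μM degrader for 16 h, then for 3 h with 10 μM MG132 or with MLN-4924 at the indicated concentrations. HMGCR by immunoblot.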
Target sequence in this assay (G3H338 1-445 partner): as the sequence (G3H338 1-445 partner) above
Target sequence in this assay (P00347 whole entry): as the sequence (P00347 whole entry) above

Test [7] deals with T4, Protein cereblon/3-hydroxy-3-methylglutaryl-coenzyme A reductase (Homo sapiens) (UniProt P04035+Q96SW2). Nature of the test: Protac activity at human Flag-tagged CRBN/T7-tagged HMGCR expressed in Chinese hamster SRD15 cells transfected with HA-tagged ubiquitin assessed as increase in HMGCR immunoprecipitation 1 uM incubated for 16 hrs followed by atorvastatin addition addition and measured after 5 hrs in presence of MG132 by Western blot analysis. It is filed as cell-based.

Test [8] concerns the target T4, Protein cereblon/3-hydroxy-3-methylglutaryl-coenzyme A reductase (Homo sapiens). The test is described as follows: Protac activity at human Flag-tagged CRBN/T7-tagged HMGCR expressed in Chinese hamster SRD15 cells transfected with HA-tagged ubiquitin assessed as increase in HMGCR immunoprecipitation 1 uM incubated for 16 hrs followed by pomalidomide addition addition and measured after 5 hrs in presence of MG132 by Western blot analysis. Type of test: cell-based.

T4 sequence (Q96SW2 whole entry, looked up, one chain of several): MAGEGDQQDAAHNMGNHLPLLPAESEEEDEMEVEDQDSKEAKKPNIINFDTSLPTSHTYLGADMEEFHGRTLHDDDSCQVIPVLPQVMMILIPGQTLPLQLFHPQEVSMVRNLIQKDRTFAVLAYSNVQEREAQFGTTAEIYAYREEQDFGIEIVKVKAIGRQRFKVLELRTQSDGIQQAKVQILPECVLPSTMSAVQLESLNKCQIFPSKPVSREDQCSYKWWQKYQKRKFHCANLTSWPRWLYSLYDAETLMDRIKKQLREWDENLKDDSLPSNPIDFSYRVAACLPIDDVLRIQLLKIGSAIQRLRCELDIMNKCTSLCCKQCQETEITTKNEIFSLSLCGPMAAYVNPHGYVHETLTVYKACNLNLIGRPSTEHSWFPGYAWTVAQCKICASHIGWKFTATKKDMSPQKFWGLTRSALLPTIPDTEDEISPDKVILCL

Consider `CC(C)c1c(C(=O)Nc2ccccc2)c(-c2cccc(OCCCc3cn(CCOCCOCCOCCOCCNc4cccc5c4C(=O)N(C4CCC(=O)NC4=O)C5=O)nn3)c2)c(-c2ccc(F)cc2)n1CC[C@@H](O)C[C@@H](O)CC(=O)O` (stereo partly drawn), for which the fold change (FC) was 0.9 in test [1] and 7 in test [5]. For the same compound, the inhibition result in test [2] is “Active”. Besides, the outcome in test [3], in test [4], in test [6], in test [7] and in test [8] was inactive.
